In brackets after ≈: the same amount, converted by molar mass.

This passage reports MIC results from ChEMBL document CHEMBL3120077, “Synthesis, structure-activity relationship of iodinated-4-aryloxymethyl-coumarins as potential anti-cancer and anti-mycobacterial agents” (Eur J Med Chem, 2014).

Common to all, as to assay type: functional
Assay [1] deals with Mycobacterium tuberculosis. The assay can be described thus: Antimicrobial activity against Mycobacterium tuberculosis. Summed up: (§1)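 M. tuberculosis H37Rv was tested in Middlebrook 7H9 broth in a microplate Alamar Blue assay. Compounds were serially diluted on the plate to final concentrations of 100–0.2 µg/mL. Sealed plates were incubated at 37 °C for 5 days. A fresh 1:1 mix of Alamar Blue and 10% Tween 80 was then added, followed by 24 h more incubation. Blue wells were scored as no growth, pink as growth.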

The subject of assay [2] is A549. The assay can be described thus: Cytotoxicity against human A549 cells after 24 hrs by MTT assay. Summed up: (§2)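 Cells seeded at 2×10^4/well, incubated overnight, then exposed 24 h to test concentrations. MTT (5 mg/mL stock) added, 3 h at 37 °C; formazan dissolved in DMSO, absorbance 570 nm. Percent viability inhibition relative to untreated control; IC50 from linear regression of the dose-response line.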
Background: Tetrazolium dyes change colour on reduction, which living cells bring about.

For assay [3], the system named is Mycolicibacterium phlei. The assay can be described thus: Antimicrobial activity against Mycobacterium phlei after 5 days by microplate Alamar Blue assay. The following applies: 120 h. Summed up:
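Microplate Alamar Blue assay (MABA) in Middlebrook 7H9 broth, compounds serially diluted on plate to final 100–0.2 µg/mL. Plates sealed and incubated 37 °C for 5 days, then 1:1 Alamar Blue/10% Tween 80 added and incubated 24 h more. Blue scored as no growth, pink as growth.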

The subject of assay [4] is Mycobacterium tuberculosis. The assay can be described thus: Antimicrobial activity against Mycobacterium tuberculosis H37Rv after 5 days by microplate Alamar Blue assay. The following applies: 120 h. Summed up: as §1
(In general: The colour change of resazurin is a common sign of viable cells or microbes.)

A short description of assay [5]: Cytotoxicity against human MDA-MB cells after 24 hrs by MTT assay. Summed up: as §2
Assay [6] concerns Mycobacterium tuberculosis. The assay can be described thus: Antimicrobial activity against Mycobacterium tuberculosis ATCC 27294 by microplate Alamar Blue assay. Summed up:
as §1

`Cc1cc(=O)oc2cc(OCc3cn(Cc4cc(=O)oc5ccc6ccccc6c45)nn3)ccc12` yielded an MIC in assay [1] of 6.25 µg/mL (≈ 13.4 µM).

As for `Cc1cc(=O)oc2cc(OCc3cn(Cc4cc(=O)oc5cc(Cl)ccc45)nn3)ccc12`, the MIC in assay [1] turned out to be 6.25 µg/mL (≈ 13.9 µM).

Take `O=c1cc(COc2cccc(I)c2)c2cc(Br)ccc2o1`: the MIC in assay [2] was 6.25 µg/mL (≈ 13.7 µM); in assay [3], 6.25 µg/mL (≈ 13.7 µM); in assay [4], 12.5 µg/mL (≈ 27.3 µM); in assay [5], 6.25 µg/mL (≈ 13.7 µM).

In the case of `Cc1ccc2oc(=O)cc(COc3ccc(I)cc3)c2c1`, the MIC in assay [2], in assay [3], in assay [4] and in assay [5] was 12.5 µg/mL (≈ 31.9 µM) in each case.

`Cc1ccc2c(COc3ccc(I)cc3)cc(=O)oc2c1`: the MIC is 12.5 µg/mL (≈ 31.9 µM) in assay [2], 12.5 µg/mL (≈ 31.9 µM) in assay [3], 25 µg/mL (≈ 63.7 µM) in assay [4] and 12.5 µg/mL (≈ 31.9 µM) in assay [5].

Regarding `Cc1ccc2c(COc3ccc(I)cc3)cc(=O)oc2c1C`, the MIC in assay [2], in assay [3], in assay [4] and in assay [5] was 12.5 µg/mL (≈ 30.8 µM) each time.

For the compound `COc1ccc2oc(=O)cc(COc3ccc(I)cc3)c2c1`, the MIC amounted to 6.25 µg/mL (≈ 15.3 µM) in assay [2], 12.5 µg/mL (≈ 30.6 µM) in assay [3], 25 µg/mL (≈ 61.2 µM) in assay [4] and 25 µg/mL (≈ 61.2 µM) in assay [5].

In the case of `COc1ccc2c(COc3ccc(I)cc3)cc(=O)oc2c1`, the MIC in assay [2] worked out at 6.25 µg/mL (≈ 15.3 µM); in assay [3], 12.5 µg/mL (≈ 30.6 µM); in assay [4] it was 25 µg/mL (≈ 61.2 µM); in assay [5], 25 µg/mL (≈ 61.2 µM).

On to `O=c1cc(COc2ccc(I)cc2)c2c(ccc3ccccc32)o1`, for which the MIC in assay [2] is 6.25 µg/mL (≈ 14.6 µM); in assay [3], 25 µg/mL (≈ 58.4 µM); in assay [4] it was 25 µg/mL (≈ 58.4 µM); in assay [5], 25 µg/mL (≈ 58.4 µM).

For `O=c1cc(COc2ccc(I)cc2)c2ccc3ccccc3c2o1`, the MIC in assay [2] turned out to be 6.25 µg/mL (≈ 14.6 µM); in assay [3], 25 µg/mL (≈ 58.4 µM); in assay [4], 25 µg/mL (≈ 58.4 µM); in assay [5] it was 25 µg/mL (≈ 58.4 µM).

Consider `O=c1cc(COc2ccc(I)cc2)c2cc(Cl)ccc2o1`, for which the MIC in assay [2] was found to be 3.12 µg/mL (≈ 7.57 µM); in assay [3] it was 3.12 µg/mL (≈ 7.57 µM); in assay [4] it was 1.56 µg/mL (≈ 3.78 µM); in assay [5] it was 1.56 µg/mL (≈ 3.78 µM).

With `O=c1cc(COc2ccc(I)cc2)c2ccc(Cl)cc2o1`, the MIC worked out at 3.12 µg/mL (≈ 7.57 µM) in assay [2], 3.12 µg/mL (≈ 7.57 µM) in assay [3], 1.56 µg/mL (≈ 3.78 µM) in assay [4] and 1.56 µg/mL (≈ 3.78 µM) in assay [5].

As for `O=c1cc(COc2ccc(I)cc2)c2cc(Br)ccc2o1`, the MIC in assay [2] amounted to 3.12 µg/mL (≈ 6.84 µM); in assay [3], 6.25 µg/mL (≈ 13.7 µM); in assay [4], 6.25 µg/mL (≈ 13.7 µM); in assay [5], 3.12 µg/mL (≈ 6.84 µM).

For `O=C(N/N=C/c1cccc(O)c1)c1cc2ccccc2oc1=O`, in assay [1], the MIC was 50 µg/mL (≈ 162 µM).

In assay [1], `Cc1cc(=O)oc2cc(OCc3cn(Cc4cc(=O)oc5ccc(Cl)cc45)nn3)ccc12` had an MIC of 6.25 µg/mL (≈ 13.9 µM).

Take `Cc1ccc2oc(=O)cc(COc3ccccc3I)c2c1`: the MIC is 50 µg/mL (≈ 127 µM) in assay [2], greater than 100 µg/mL in assay [3], 12.5 µg/mL (≈ 31.9 µM) in assay [4] and 12.5 µg/mL (≈ 31.9 µM) in assay [5].

`Cc1ccc2c(COc3ccccc3I)cc(=O)oc2c1`: the MIC is 50 µg/mL (≈ 127 µM) in assay [2], greater than 100 µg/mL in assay [3], 12.5 µg/mL (≈ 31.9 µM) in assay [4] and 12.5 µg/mL (≈ 31.9 µM) in assay [5].

For `Cc1ccc2c(COc3ccccc3I)cc(=O)oc2c1C`, the MIC worked out at 50 µg/mL (≈ 123 µM) in assay [2], 50 µg/mL (≈ 123 µM) in assay [3], 25 µg/mL (≈ 61.5 µM) in assay [4] and 25 µg/mL (≈ 61.5 µM) in assay [5].

In the case of `COc1ccc2oc(=O)cc(COc3ccccc3I)c2c1`, the MIC worked out at 25 µg/mL (≈ 61.2 µM) in assay [2], 50 µg/mL (≈ 122 µM) in assay [3], 12.5 µg/mL (≈ 30.6 µM) in assay [4] and 25 µg/mL (≈ 61.2 µM) in assay [5].

Regarding `COc1ccc2c(COc3ccccc3I)cc(=O)oc2c1`, the MIC in assay [2] amounted to 25 µg/mL (≈ 61.2 µM); in assay [3], 50 µg/mL (≈ 122 µM); in assay [4], 12.5 µg/mL (≈ 30.6 µM); in assay [5], 25 µg/mL (≈ 61.2 µM).

Take `O=c1cc(COc2ccccc2I)c2c(ccc3ccccc32)o1`: the MIC was found to be 25 µg/mL (≈ 58.4 µM) in assay [2], 50 µg/mL (≈ 117 µM) in assay [3], 50 µg/mL (≈ 117 µM) in assay [4] and 25 µg/mL (≈ 58.4 µM) in assay [5].

In the case of `O=c1cc(COc2ccccc2I)c2ccc3ccccc3c2o1`, the MIC was found to be 25 µg/mL (≈ 58.4 µM) in assay [2], 50 µg/mL (≈ 117 µM) in assay [3], 50 µg/mL (≈ 117 µM) in assay [4] and 25 µg/mL (≈ 58.4 µM) in assay [5].

Regarding `O=c1cc(COc2ccccc2I)c2cc(Cl)ccc2o1`, the MIC in assay [2] was determined as 12.5 µg/mL (≈ 30.3 µM); in assay [3] it was 25 µg/mL (≈ 60.6 µM); in assay [4] it was 6.25 µg/mL (≈ 15.1 µM); in assay [5], 12.5 µg/mL (≈ 30.3 µM).

Regarding `O=c1cc(COc2ccccc2I)c2ccc(Cl)cc2o1`, the MIC is 12.5 µg/mL (≈ 30.3 µM) in assay [2], 25 µg/mL (≈ 60.6 µM) in assay [3], 6.25 µg/mL (≈ 15.1 µM) in assay [4] and 12.5 µg/mL (≈ 30.3 µM) in assay [5].

Turning to `O=c1cc(COc2ccccc2I)c2cc(Br)ccc2o1`, the MIC in assay [2] was found to be 12.5 µg/mL (≈ 27.3 µM); in assay [3], 50 µg/mL (≈ 109 µM); in assay [4], 6.25 µg/mL (≈ 13.7 µM); in assay [5], 12.5 µg/mL (≈ 27.3 µM).

`Cc1ccc2oc(=O)cc(COc3cccc(I)c3)c2c1`: the MIC is 25 µg/mL (≈ 63.7 µM) in assay [2], 12.5 µg/mL (≈ 31.9 µM) in assay [3], 25 µg/mL (≈ 63.7 µM) in assay [4] and 25 µg/mL (≈ 63.7 µM) in assay [5].

For `Cc1ccc2c(COc3cccc(I)c3)cc(=O)oc2c1`, the MIC in assay [2] is 25 µg/mL (≈ 63.7 µM); in assay [3], 12.5 µg/mL (≈ 31.9 µM); in assay [4] it was 25 µg/mL (≈ 63.7 µM); in assay [5], 25 µg/mL (≈ 63.7 µM).

`Cc1ccc2c(COc3cccc(I)c3)cc(=O)oc2c1C`: the MIC in assay [2], in assay [3], in assay [4] and in assay [5] was 25 µg/mL (≈ 61.5 µM) in each case.

In the case of `COc1ccc2oc(=O)cc(COc3cccc(I)c3)c2c1`, the MIC worked out at 12.5 µg/mL (≈ 30.6 µM) in assay [2], 50 µg/mL (≈ 122 µM) in assay [3], 25 µg/mL (≈ 61.2 µM) in assay [4] and 50 µg/mL (≈ 122 µM) in assay [5].

On to `COc1ccc2c(COc3cccc(I)c3)cc(=O)oc2c1`, for which the MIC was determined as 12.5 µg/mL (≈ 30.6 µM) in assay [2], 50 µg/mL (≈ 122 µM) in assay [3], 25 µg/mL (≈ 61.2 µM) in assay [4] and 50 µg/mL (≈ 122 µM) in assay [5].

`O=c1cc(COc2cccc(I)c2)c2c(ccc3ccccc32)o1`: the MIC worked out at 12.5 µg/mL (≈ 29.2 µM) in assay [2], 25 µg/mL (≈ 58.4 µM) in assay [3], 25 µg/mL (≈ 58.4 µM) in assay [4] and 50 µg/mL (≈ 117 µM) in assay [5].

Take `O=c1cc(COc2cccc(I)c2)c2ccc3ccccc3c2o1`: the MIC in assay [2] was determined as 12.5 µg/mL (≈ 29.2 µM); in assay [3], 25 µg/mL (≈ 58.4 µM); in assay [4] it was 25 µg/mL (≈ 58.4 µM); in assay [5], 50 µg/mL (≈ 117 µM).

For `O=c1cc(COc2cccc(I)c2)c2cc(Cl)ccc2o1`, the MIC in assay [2] worked out at 6.25 µg/mL (≈ 15.1 µM); in assay [3], 6.25 µg/mL (≈ 15.1 µM); in assay [4], 12.5 µg/mL (≈ 30.3 µM); in assay [5] it was 6.25 µg/mL (≈ 15.1 µM).

For `O=c1cc(COc2cccc(I)c2)c2ccc(Cl)cc2o1`, the MIC in assay [2] is 6.25 µg/mL (≈ 15.1 µM); in assay [3], 6.25 µg/mL (≈ 15.1 µM); in assay [4] it was 12.5 µg/mL (≈ 30.3 µM); in assay [5], 6.25 µg/mL (≈ 15.1 µM).

Compound `O=C(Cc1cc(=O)oc2cc(O)ccc12)N/N=C/c1cccc([N+](=O)[O-])c1` came in with an MIC in assay [6] of 6.25 µg/mL (≈ 17 µM).

As for `NC(=O)c1cnccn1` [PYRAZINAMIDE], the MIC in assay [3] and in assay [4] was 3.12 µg/mL (≈ 25.4 µM) throughout.

Turning to `CN[C@@H]1[C@H](O[C@H]2[C@H](O[C@H]3[C@H](O)[C@@H](O)[C@H](N=C(N)N)[C@@H](O)[C@@H]3N=C(N)N)O[C@@H](C)[C@]2(O)C=O)O[C@@H](CO)[C@H](O)[C@H]1O` [STREPTOMYCIN], the MIC in assay [3] and in assay [4] was 6.25 µg/mL (≈ 10.7 µM) in each case.
